For one data set, the target named is T1, human ALDH1A2 (Homo sapiens, UniProt O94788).
T1 sequence (O94788 27-518): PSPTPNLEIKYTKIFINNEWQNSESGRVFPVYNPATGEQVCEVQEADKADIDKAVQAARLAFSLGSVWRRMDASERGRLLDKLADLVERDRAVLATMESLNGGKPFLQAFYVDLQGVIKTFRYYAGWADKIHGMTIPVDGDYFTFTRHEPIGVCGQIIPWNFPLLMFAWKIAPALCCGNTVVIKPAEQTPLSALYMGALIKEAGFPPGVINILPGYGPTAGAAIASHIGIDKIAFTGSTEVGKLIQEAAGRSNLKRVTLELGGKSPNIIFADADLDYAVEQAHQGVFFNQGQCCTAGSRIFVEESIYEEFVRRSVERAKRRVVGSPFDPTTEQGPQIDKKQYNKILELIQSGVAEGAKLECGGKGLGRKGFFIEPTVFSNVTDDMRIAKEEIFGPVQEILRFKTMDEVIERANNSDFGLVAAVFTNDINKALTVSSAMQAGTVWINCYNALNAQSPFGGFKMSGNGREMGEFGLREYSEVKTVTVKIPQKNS
In words: Differential scanning fluorimetry. The class given is binding. The conditions noted are these: for DSF ΔTm (°C); (−) NAD: 200 μM compound, 4 μM ALDH1A2, absence of NAD, single experiment in quadruplicate. In a few lines:
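Truncated human ALDH1A2 (residues 27–518) expressed in E. coli BL21Star (DE3), His-tag removed by PreScission protease, purified as a tetramer. Fluorescence read at 620 nm (ROX channel) during thermal melt, in quadruplicate. ΔTm taken against unliganded enzyme with 2% DMSO.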
For orientation: DSF heats the sample and reads unfolding from a dye or from intrinsic fluorescence.

The data set “crystal structure” concerns the molecule itself. In words: crystal structure.

In the case of `O=C(NCCCCCCCCNC(=O)C(Cl)Cl)C(Cl)Cl` [WIN18,446, reference compound], on human ALDH1A2, the “DSF ΔTm (°C); (−) NAD” value was found to be 7.6 ± 0.17 °C.

As for `CS(=O)(=O)c1ccc(-c2nn(-c3ccc(C#N)cc3)cc2C(=O)Nc2cccc(F)c2)cc1` [CM121], at human ALDH1A2, the “DSF ΔTm (°C); (−) NAD” value is 5.4 ± 0.15 °C. As for `NC(=O)c1ccc[n+]([C@@H]2O[C@H](COP(=O)([O-])OP(=O)(O)OC[C@H]3O[C@@H](n4cnc5c(N)ncnc54)[C@H](O)[C@@H]3O)[C@@H](O)[C@H]2O)c1` [NAD], on human ALDH1A2 (1 mM NAD+ alone, no inhibitor), the “DSF ΔTm (°C); (+) NAD” value is 2.6 ± 0.04 °C.

B1: human ALDH1A2 (residues 27-518) (enzyme, UniProt O94788 27-518, looked up)
chain: PSPTPNLEIKYTKIFINNEWQNSESGRVFPVYNPATGEQVCEVQEADKADIDKAVQAARLAFSLGSVWRRMDASERGRLLDKLADLVERDRAVLATMESLNGGKPFLQAFYVDLQGVIKTFRYYAGWADKIHGMTIPVDGDYFTFTRHEPIGVCGQIIPWNFPLLMFAWKIAPALCCGNTVVIKPAEQTPLSALYMGALIKEAGFPPGVINILPGYGPTAGAAIASHIGIDKIAFTGSTEVGKLIQEAAGRSNLKRVTLELGGKSPNIIFADADLDYAVEQAHQGVFFNQGQCCTAGSRIFVEESIYEEFVRRSVERAKRRVVGSPFDPTTEQGPQIDKKQYNKILELIQSGVAEGAKLECGGKGLGRKGFFIEPTVFSNVTDDMRIAKEEIFGPVQEILRFKTMDEVIERANNSDFGLVAAVFTNDINKALTVSSAMQAGTVWINCYNALNAQSPFGGFKMSGNGREMGEFGLREYSEVKTVTVKIPQKNS
Broadly, the stoichiometry N is a count of units in the complex or per binding partner. Consider B1, for which the “stoichiometry N” value in the data set “crystal structure” was determined as 4.
